This passage reports ED50, inhibition and IC50 results from ChEMBL document CHEMBL1124773, “(Phosphinyloxy)acyl amino acid inhibitors of angiotensin converting enzyme. 2. Terminal amino acid analogues of (S)-1-[6-amino-2 [[hydroxy(4-phenylbutyl)phosphinyl]oxy]-1-oxohexyl]-L-proline” (J Med Chem, 1990).

In experiment [1] the target is T1, Angiotensin-converting enzyme (Rattus norvegicus) (UniProt P47820).
T1 sequence (whole entry): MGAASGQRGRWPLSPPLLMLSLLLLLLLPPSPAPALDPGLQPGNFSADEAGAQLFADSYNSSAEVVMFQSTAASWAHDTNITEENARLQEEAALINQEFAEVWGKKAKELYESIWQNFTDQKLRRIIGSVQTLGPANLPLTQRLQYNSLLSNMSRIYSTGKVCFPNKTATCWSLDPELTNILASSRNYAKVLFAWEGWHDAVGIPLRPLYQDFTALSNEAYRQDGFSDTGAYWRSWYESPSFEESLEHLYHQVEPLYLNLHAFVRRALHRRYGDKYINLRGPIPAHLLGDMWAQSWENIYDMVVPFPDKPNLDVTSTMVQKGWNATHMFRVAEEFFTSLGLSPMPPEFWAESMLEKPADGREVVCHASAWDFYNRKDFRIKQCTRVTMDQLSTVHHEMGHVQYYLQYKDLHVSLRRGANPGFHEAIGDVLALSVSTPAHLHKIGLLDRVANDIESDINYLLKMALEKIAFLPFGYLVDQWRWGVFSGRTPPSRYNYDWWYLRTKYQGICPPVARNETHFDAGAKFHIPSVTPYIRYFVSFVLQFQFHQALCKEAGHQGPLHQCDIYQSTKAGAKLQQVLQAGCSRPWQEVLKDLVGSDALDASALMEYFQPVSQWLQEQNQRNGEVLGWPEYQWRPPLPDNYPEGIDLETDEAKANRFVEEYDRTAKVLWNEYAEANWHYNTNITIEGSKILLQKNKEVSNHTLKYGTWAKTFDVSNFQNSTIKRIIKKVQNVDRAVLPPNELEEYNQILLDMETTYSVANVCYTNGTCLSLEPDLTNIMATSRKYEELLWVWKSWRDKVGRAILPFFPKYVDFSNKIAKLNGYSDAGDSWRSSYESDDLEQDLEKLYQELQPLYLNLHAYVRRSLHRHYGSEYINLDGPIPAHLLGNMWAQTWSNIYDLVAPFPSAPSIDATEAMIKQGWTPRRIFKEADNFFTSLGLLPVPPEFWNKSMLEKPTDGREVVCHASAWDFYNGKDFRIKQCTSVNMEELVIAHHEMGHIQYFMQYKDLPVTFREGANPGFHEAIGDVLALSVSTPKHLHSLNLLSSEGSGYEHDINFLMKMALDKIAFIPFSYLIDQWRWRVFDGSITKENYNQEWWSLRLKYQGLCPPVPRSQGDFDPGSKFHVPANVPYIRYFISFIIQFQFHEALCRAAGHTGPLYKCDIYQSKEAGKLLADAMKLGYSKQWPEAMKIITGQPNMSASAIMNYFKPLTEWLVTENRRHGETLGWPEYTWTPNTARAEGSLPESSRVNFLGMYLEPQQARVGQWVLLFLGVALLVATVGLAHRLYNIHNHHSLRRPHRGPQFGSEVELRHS
Briefly: In vivo dose required to produce 50% inhibition against angiotensin I in normotensive rat after intravenous administration. The experiment is classed as functional, organism-based. The method, boiled down:
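Conscious, unrestrained male Sprague-Dawley rats (225–275 g) with indwelling aortic and vena caval catheters, recovered ≥2 weeks. […] Compound given iv in 0.1 mL water or 5% NaHCO3, responses followed up to 70 min. Maximum % inhibition is the mean of four rats per dose; ED50 interpolated from plots of ≥3 doses.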

The target in experiment [2] is T1, Angiotensin-converting enzyme (Rattus norvegicus). Briefly: In vivo oral activity in normotensive rat and percent maximal inhibition of the angiotensin I pressor response. Format: functional, organism-based. The method, boiled down:
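Catheterized conscious, unrestrained male Sprague-Dawley rats (225–275 g), recovered ≥2 weeks. […] Oral dose in 0.1 mL water, 5% NaHCO3 or 1% agar suspension. Aortic pressure read by transducer for up to 280 min. Maximum % inhibition is the mean of four animals per dose.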

Experiment [3] has as its target T2, Angiotensin-converting enzyme (Oryctolagus cuniculus, UniProt P12822).
T2 sequence (P12822 whole entry): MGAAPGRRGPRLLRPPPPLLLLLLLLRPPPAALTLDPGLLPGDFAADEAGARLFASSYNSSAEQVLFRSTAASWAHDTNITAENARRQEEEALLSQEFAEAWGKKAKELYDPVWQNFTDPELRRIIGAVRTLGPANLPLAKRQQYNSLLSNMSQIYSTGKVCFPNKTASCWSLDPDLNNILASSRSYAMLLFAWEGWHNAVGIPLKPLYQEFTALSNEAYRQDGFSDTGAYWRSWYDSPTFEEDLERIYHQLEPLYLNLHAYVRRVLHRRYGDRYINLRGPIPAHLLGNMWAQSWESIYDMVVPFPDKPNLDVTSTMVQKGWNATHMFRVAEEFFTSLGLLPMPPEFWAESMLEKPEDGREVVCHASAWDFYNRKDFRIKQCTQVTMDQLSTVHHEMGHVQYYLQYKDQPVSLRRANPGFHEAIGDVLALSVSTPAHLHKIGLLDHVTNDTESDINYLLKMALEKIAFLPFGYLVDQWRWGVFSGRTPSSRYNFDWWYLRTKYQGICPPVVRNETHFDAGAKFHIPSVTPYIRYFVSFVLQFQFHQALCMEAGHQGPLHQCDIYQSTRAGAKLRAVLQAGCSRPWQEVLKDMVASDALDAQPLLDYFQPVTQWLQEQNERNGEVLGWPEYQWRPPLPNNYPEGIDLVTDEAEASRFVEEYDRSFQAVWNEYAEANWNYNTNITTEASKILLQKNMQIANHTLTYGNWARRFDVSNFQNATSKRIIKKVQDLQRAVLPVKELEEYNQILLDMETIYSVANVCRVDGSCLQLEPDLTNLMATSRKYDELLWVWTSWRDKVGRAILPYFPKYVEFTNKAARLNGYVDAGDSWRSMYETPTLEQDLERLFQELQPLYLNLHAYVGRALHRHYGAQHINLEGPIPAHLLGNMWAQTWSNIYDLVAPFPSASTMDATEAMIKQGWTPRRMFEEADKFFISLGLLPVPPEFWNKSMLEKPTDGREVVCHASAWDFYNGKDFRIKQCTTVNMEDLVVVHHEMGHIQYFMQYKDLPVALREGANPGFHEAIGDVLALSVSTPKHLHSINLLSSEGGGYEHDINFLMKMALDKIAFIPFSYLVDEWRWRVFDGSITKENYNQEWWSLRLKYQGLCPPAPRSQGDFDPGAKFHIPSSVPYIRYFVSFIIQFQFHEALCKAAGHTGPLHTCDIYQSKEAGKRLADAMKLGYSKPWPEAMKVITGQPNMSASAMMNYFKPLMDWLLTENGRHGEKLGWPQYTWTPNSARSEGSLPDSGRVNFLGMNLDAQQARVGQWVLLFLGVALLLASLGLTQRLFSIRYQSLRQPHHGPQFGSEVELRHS
Put plainly: Evaluated for inhibitory activity against rabbit lung angiotensin I converting enzyme (ACE) using hippuryl-histidyl-leucine as substrate. The settings on record: read-out: I50.

In general, ED50 refers to the dose that gives a 50% effect, or the effect in half of the subjects. Lower therefore signals an effect at a small dose. The inhibition is the percentage by which the read-out fell short of the control. High values mean a strong effect, low ones a weak effect. Molecule `NCCCC[C@H](OP(=O)(O)CCCCc1ccccc1)C(=O)N(CC(=O)O)c1ccccc1` came in with a median effective dose (ED50) in experiment [1] of 0.136 µmol/kg. The molecule further registered an inhibition in experiment [2] of 53%. The IC50 in experiment [3] was 29 nM.
For `NCCCC[C@H](OP(=O)(O)CCCCc1ccccc1)C(=O)N(CC(=O)O)C1Cc2ccccc2C1`, in experiment [1], the ED50 was 0.196 µmol/kg. Moreover, the IC50 in experiment [3] came to 27 nM.
